A short description of test [1]: Her2 expression decrease, cell viability multiplex – SKBR3 breast tumor cells, AlphaScreen, ATP viability, primary screen (AID 461;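 active means Her2 level under about 52% in both replicate screens, with viability over 70% of control, limit read from the data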;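 on Her2 level: lower value means less Her2 protein in the cells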;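 on viability: percent of carrier control wells set as 100% viability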). Conditions: SKBR3 Her2 protein level, 18-24 h, measured here: SKBR3 viability, ATP luminescence, at 10 µM. (In Alpha technology, singlet oxygen from a donor bead excites a nearby acceptor bead.)
Test [2] has as its target Receptor tyrosine-protein kinase erbB-2 (Homo sapiens) (UniProt P04626). The test is described as above. Conditions: 18-24 h, at 10 µM, stronger effect = lower value.
Test [3] can be described thus: reduced viability of SK-BR-3 breast cancer cells – cell-based, 24 h, human, pilot screen (AID 572;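 active means viability at or below 10% of carrier control in both of two separate runs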;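 further: compound exposure lasted between 18 and 24 h rather than exactly 24 h; 100% = carrier-treated control wells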). Conditions: SK-BR-3 viability, CellTiter-Glo luminescence, at 10 µM, stronger effect = lower value. For orientation: ATP-based viability assays read luminescence as a measure of living cells.
A short description of test [4]: HUVEC growth inhibition – cell-based, human, primary screen (AID 575;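 active means viability at or below 30% in both replicate assays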;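 further: 100% = median of untreated cell wells with 0.1% DMSO on each plate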). Conditions: HUVEC proliferation, CellTiter-Glo luminescence, 72 h; at 10 µM; stronger effect = lower value. The method, boiled down:
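Material: primary human umbilical vein endothelial cells / Schedule: 72 h exposure, 37 °C, 5% CO2, 30 min RT equilibration / Signal: ATP-based CellTiter-Glo luminescent read / Read-out basis: percent of median DMSO-control luminescence / Control set: 32 DMSO-only cell-control wells (high), 32 MePR drug-control wells (low) per plate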

Test [5] is described as follows: H69AR cell proliferation blockers – human, duplicate replicates, primary screen (AID 580).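 Further: 100% = mean luminescence of untreated wells and 0% = no signal.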 The conditions noted are these: H69AR lung tumor cells viability, ATP luminescence, 72 h; at 10 µM; stronger effect = lower value.
A short description of test [6]: MRP1 drug-resistance reversers in H69AR cells – cell-based, doxorubicin co-treatment, pilot screen (AID 601;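 active means viability loss from added drug above about 55%, and viability with drug at most 40%, in both replicates, limit read from the data, passing the limit was not always enough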). Conditions: CellTiter-Glo, 72 h, at 10 µM; for differential viability (reversal): stronger effect = higher value.
Test [7] can be described thus: yeast transport mutant growth inhibition pilot in 384-well plates, post-Golgi transport modulator project (AID 636; in the data active means inhibition above about 31%). Conditions: absorbance 615 nm, about 18 h, stronger effect = higher value.
Test [8] is described as follows: growth suppression of yeast trafficking mutant, preliminary HTS, modulators of trafficking downstream of Golgi apparatus project, 1536-format plate, OD 615 nm (AID 637; in the data active means inhibition above about 30%). Conditions: yeast transport mutant growth, absorbance 615 nm, 18 h; stronger effect = higher value.
[9] abbreviates: H69AR cells + 2 uM doxorubicin, measured here: viability with 2 uM doxorubicin, stronger effect = lower value.
Where [10] appears, read: H69AR cells, compound alone cytotoxicity.

As a reminder, the viability is a read-out of living cells in per cent, often relative to untreated cells. What is called inhibition is the drop in the measured response relative to a control, in per cent.

Activity calls are given as the source filed them.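 How the source made its calls, unless noted: active means viability at or under a set limit in both replicates, limit being median viability minus 3 SD (cut at about 48% in these data, passing the limit was not always enough); inconclusive means at or under the limit in just one replicate; inactive means at or above the limit in both replicates.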

Sequence of Receptor tyrosine-protein kinase erbB-2 (Homo sapiens) (P04626 whole entry, looked up): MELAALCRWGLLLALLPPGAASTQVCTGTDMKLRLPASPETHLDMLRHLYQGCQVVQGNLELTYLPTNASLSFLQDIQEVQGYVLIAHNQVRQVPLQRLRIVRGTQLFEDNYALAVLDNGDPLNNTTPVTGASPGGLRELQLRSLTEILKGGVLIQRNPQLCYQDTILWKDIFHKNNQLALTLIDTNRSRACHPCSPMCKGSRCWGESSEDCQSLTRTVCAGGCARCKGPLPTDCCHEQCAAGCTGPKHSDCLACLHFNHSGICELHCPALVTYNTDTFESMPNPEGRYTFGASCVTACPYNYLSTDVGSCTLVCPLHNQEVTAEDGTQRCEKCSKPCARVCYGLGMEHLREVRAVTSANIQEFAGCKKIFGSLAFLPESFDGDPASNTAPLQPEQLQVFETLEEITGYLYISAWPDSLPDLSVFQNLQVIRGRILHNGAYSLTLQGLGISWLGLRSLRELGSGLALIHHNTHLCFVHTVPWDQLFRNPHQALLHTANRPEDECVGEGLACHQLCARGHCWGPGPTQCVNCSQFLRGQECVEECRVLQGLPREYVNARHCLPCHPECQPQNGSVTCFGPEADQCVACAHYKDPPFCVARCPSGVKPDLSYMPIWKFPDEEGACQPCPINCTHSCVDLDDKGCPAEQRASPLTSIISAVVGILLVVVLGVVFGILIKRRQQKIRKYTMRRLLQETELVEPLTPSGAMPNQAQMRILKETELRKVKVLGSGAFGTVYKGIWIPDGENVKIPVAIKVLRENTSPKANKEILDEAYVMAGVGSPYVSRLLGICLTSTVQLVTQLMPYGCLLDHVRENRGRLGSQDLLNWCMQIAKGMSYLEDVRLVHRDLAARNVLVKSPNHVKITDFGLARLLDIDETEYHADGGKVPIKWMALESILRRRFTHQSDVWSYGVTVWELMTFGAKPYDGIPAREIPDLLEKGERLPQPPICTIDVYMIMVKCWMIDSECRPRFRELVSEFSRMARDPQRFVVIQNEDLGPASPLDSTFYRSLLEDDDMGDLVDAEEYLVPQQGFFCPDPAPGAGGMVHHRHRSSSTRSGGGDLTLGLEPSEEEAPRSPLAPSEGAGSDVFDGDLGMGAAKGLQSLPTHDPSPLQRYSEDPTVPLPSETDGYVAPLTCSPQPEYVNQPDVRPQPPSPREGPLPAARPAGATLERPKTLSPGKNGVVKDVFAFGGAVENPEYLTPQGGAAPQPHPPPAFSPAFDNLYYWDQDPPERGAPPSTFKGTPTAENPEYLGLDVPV

As to `CC1CCN(C(=S)c2ccccc2O)CC1`, the viability in test [1] is 116%; in test [3], 116% (inactive); in test [4] it was 92.8% (inactive); in test [5], 89% (inactive); in test [6] (setting [9]), 89.9%; in test [6] (setting [10]), 89%. The Her2 level in test [2] was 105% (inactive). Moreover, the differential viability (reversal) in test [6] (H69AR cells + 2 uM doxorubicin) was -0.9% (inactive). The inhibition was -5.2% (inactive) in test [7] and -6.29% (inactive) in test [8].

In the case of `CC1Cc2ccccc2N1Cc1cc(=O)n2ccsc2n1` (stereo not given), the viability in test [1] is 102%; in test [3], 102% (inactive); in test [4] it was 80.4% (inactive); in test [5], 74.7% (inactive); in test [6] (setting [9]), 92.6%; in test [6] (setting [10]), 74.7%. Moreover, in test [2], the Her2 level is 78.5% (inactive). The differential viability (reversal) in test [6] (H69AR cells + 2 uM doxorubicin) is -17.9% (inactive). Besides, the inhibition is -2.99% (inactive) in test [7] and -6.98% (inactive) in test [8].

On to `COC(=O)CN(c1ccc(F)cc1)S(=O)(=O)c1ccccc1`, for which the viability in test [1] is 91.5%; in test [3], 91.5% (inactive); in test [4] it was 122% (inactive); in test [5] it was 92.1% (inactive); in test [6] (setting [9]), 92.8%; in test [6] (setting [10]) it was 92.1%. Moreover, the Her2 level in test [2] was 109% (inactive). In addition, in test [6] (H69AR cells + 2 uM doxorubicin), the differential viability (reversal) is -0.7% (inactive). The inhibition in test [7] was 0.13% (inactive); in test [8], -3.93% (inactive).

For the compound `COc1ccccc1-c1cc(C(=O)Nc2cc(C)nn2-c2ccccc2)no1`, the viability was 89% in test [1]; 89% (inactive) in test [3]; 61% (inactive) in test [4]; 15.5% (active) in test [5]; 49.1% in test [6] (setting [9]); 15.5% in test [6] (setting [10]). For the same compound, in test [2], the Her2 level is 81.5% (inactive). The differential viability (reversal) in test [6] (H69AR cells + 2 uM doxorubicin) was -33.6% (inactive). The values for the inhibition in test [7] and in test [8] were 7.84% (inactive) and -3.11% (inactive), respectively.

For the compound `CCOc1ccc2oc(-c3ccccc3)c(C(=O)N3CCN(CCO)CC3)c2c1`, the viability in test [1] was 97.5%; in test [3], 97.5% (inactive); in test [4] it was 74.3% (inactive); in test [5] it was 72.9% (inactive); in test [6] (setting [9]), 69.6%; in test [6] (setting [10]) it was 72.9%. For the same compound, the Her2 level in test [2] was 83% (inactive). Further, the differential viability (reversal) in test [6] (H69AR cells + 2 uM doxorubicin) is 3.36% (inactive). For the same compound, the results for the inhibition in test [7] and in test [8] were -4.42% (inactive) and 0% (inactive), respectively.

Turning to `O=C(COc1ccc(S(=O)(=O)N2CCCC2)cc1Cl)NC1CC1`, the viability in test [1] was 126%; in test [3], 126% (inactive); in test [4], 112% (inactive); in test [5], 101% (inactive); in test [6] (setting [9]), 93.2%; in test [6] (setting [10]), 101%. Besides, the Her2 level in test [2] is 108% (inactive). In addition, in test [6] (H69AR cells + 2 uM doxorubicin), the differential viability (reversal) is 7.76% (inactive). In addition, the inhibition in test [7] is -5.68% (inactive); in test [8] it was 3.67% (inactive).

Consider `O=C(CCc1ccc(S(=O)(=O)N2CCOCC2)cc1)NCCc1ccccn1`, for which the viability was 100% in test [1]; 100% (inactive) in test [3]; 94.8% (inactive) in test [4]; 87.9% (inactive) in test [5]; 102% in test [6] (setting [9]); 87.9% in test [6] (setting [10]). Besides, the Her2 level in test [2] was 102% (inactive). Further, the differential viability (reversal) in test [6] (H69AR cells + 2 uM doxorubicin) is -13.7% (inactive). The values for the inhibition in test [7] and in test [8] were -1.04% (inactive) and -4.13% (inactive), respectively.

For the compound `Cc1ccccc1C(=O)NC1CCN(Cc2nnnn2Cc2ccccc2)CC1`, the viability in test [1] was 93.5%; in test [3], 93.5% (inactive); in test [4], 91.3% (inactive); in test [5], 98.2% (inactive); in test [6] (setting [9]) it was 95.6%; in test [6] (setting [10]), 98.2%. Also, in test [2], the Her2 level was 78% (inactive). For the same compound, in test [6] (H69AR cells + 2 uM doxorubicin), the differential viability (reversal) was 2.56% (inactive). In addition, the inhibition in test [7] was -4.46% (inactive); in test [8], 3.49% (inactive).

With `Clc1ccccc1OCCCCn1ccnc1`, the viability in test [1] was 95%; in test [3], 95% (inactive); in test [4], 95.9% (inactive); in test [5], 83.7% (inactive); in test [6] (setting [9]) it was 72.3%; in test [6] (setting [10]), 83.7%. Also, the Her2 level in test [2] was 114% (inactive). Moreover, the differential viability (reversal) in test [6] (H69AR cells + 2 uM doxorubicin) was 11.4% (inactive). For the same compound, the inhibition was 2.34% (inactive) in test [7] and -4.33% (inactive) in test [8].

For `CCOC(=O)N1CCN(c2cc3[nH]c(=S)[nH]c3cc2F)CC1`, the viability was 112% in test [1]; 112% (inactive) in test [3]; 100% (inactive) in test [4]; 89.7% (inactive) in test [5]; 96.4% in test [6] (setting [9]); 89.7% in test [6] (setting [10]). Besides, the Her2 level in test [2] is 83% (inactive). Besides, in test [6] (H69AR cells + 2 uM doxorubicin), the differential viability (reversal) is -6.7% (inactive). Also, the inhibition in test [7] is -7.2% (inactive); in test [8] it was -2.58% (inactive).

With `CCOC(=O)NC(=O)CSc1nnnn1-c1ccc(Cl)cc1`, the viability in test [1] is 86.5%; in test [3] it was 86.5% (inactive); in test [4], 104% (inactive); in test [5] it was 106% (inactive); in test [6] (setting [9]), 85.7%; in test [6] (setting [10]), 106%. Also, the Her2 level in test [2] is 94% (inactive). Further, the differential viability (reversal) in test [6] (H69AR cells + 2 uM doxorubicin) was 20.4% (inactive). Besides, the inhibition in test [7] was -5.2% (inactive); in test [8], 0.48% (inactive).

In the case of `Cc1cc(=O)[nH]c(S/C=C/c2ccccc2)n1`, the viability in test [1] was 91.5%; in test [3], 91.5% (inactive); in test [4], 77% (inactive); in test [5] it was 79.9% (inactive); in test [6] (setting [9]) it was 79.4%; in test [6] (setting [10]), 79.9%. The Her2 level in test [2] is 95% (inactive). Also, the differential viability (reversal) in test [6] (H69AR cells + 2 uM doxorubicin) is 0.47% (inactive). For the same compound, the inhibition in test [7] is -3.12% (inactive); in test [8], -2.86% (inactive).

As for `CN1CCN(C(=O)c2cnn3c(C(F)F)cc(C4CC4)nc23)CC1`, the viability in test [1] was 95%; in test [3] it was 95% (inactive); in test [4], 103% (inactive); in test [5] it was 94.4% (inactive); in test [6] (setting [9]), 85.1%; in test [6] (setting [10]) it was 94.4%. Moreover, in test [2], the Her2 level is 88.5% (inactive). For the same compound, the differential viability (reversal) in test [6] (H69AR cells + 2 uM doxorubicin) is 9.3% (inactive). Besides, the inhibition was -2.63% (inactive) in test [7] and 3.23% (inactive) in test [8].

On to `CCCCC(=NCCO)C1=C(O)C(C(=O)OC)C(C)(C)CC1=O` (stereo not given), for which the viability in test [1] is 90.5%; in test [3], 90.5% (inactive); in test [4] it was 99.7% (inactive); in test [5], 89.5% (inactive); in test [6] (setting [9]) it was 90.5%; in test [6] (setting [10]) it was 89.5%. Moreover, in test [2], the Her2 level is 93% (inactive). Besides, the differential viability (reversal) in test [6] (H69AR cells + 2 uM doxorubicin) is -0.975% (inactive). For the same compound, the inhibition in test [7] was -3.68% (inactive); in test [8], -3.81% (inactive).

The values above are taken from PubChem BioAssay.
